Measurements pooled from the literature.
Each line is one published result; the experiments were not run side by side.
Read-out: cell growth or viability

C[C@H]1[C@H](C)CC[C@]2(C(=O)O)CC[C@]3(C)C(=CC[C@@H]4[C@@]5(C)CC[C@H](O)C(C)(C)[C@@H]5CC[C@]43C)[C@H]12
IC50 (DLD-1; 48 h): 13000 nM

CCN1C(=O)N(c2c(F)c(OC)cc(OC)c2F)Cc2cnc3[nH]c(CN4CCOCC4)cc3c21
IC50 (MFE-296; ATP luminescence; 96 h): 56 nM

CN(C(=O)COC(=O)/C=C/c1cccc([N+](=O)[O-])c1)C1CCS(=O)(=O)C1 (centres unmarked)
IC50 (DLD-1; ATP luminescence; 48 h): 1600 nM

CC(C)n1ncnc1-c1cn2c(n1)-c1ccc(O[C@@H](C)C(N)=O)cc1OCC2
IC50 (SW48; ATP luminescence; 96 h): 21 nM

Nc1ccn([C@@H]2O[C@H](CO)[C@@H](O)C2(F)F)c(=O)n1
IC50 (BXPC-3; MTT): 28 nM

CC(C)C[C@H](NC(=O)[C@H](Cc1ccccc1)NC(=O)c1cnccn1)B(O)O
IC50 (SK-N-FI; ATP luminescence): 13 nM

CCn1c(=O)c(-c2ccc(-c3cncs3)cc2Cl)cc2cnc(Nc3ccc(N4CCN(C)CC4)cc3)nc21
IC50 (BXPC-3; MTT; 24 h): 3030 nM

CCN1CCN(c2ccc(Nc3cc(N(C)C(=O)Nc4c(Cl)c(OC)cc(OC)c4Cl)ncn3)cc2)CC1
IC50 (MFE-296; ATP luminescence; 96 h): 52.5 nM

CCN(CC)CCCC(C)Nc1cnc(C(=O)Nc2cc(F)cc3cccnc23)cn1 (centres unmarked)
IC50 (BXPC-3; MTT): 7300 nM

COc1cc([C@@H]2c3cc4c(cc3[C@@H](O[C@@H]3O[C@@H]5CO[C@@H](C)O[C@H]5[C@H](O)[C@H]3O)[C@H]3COC(=O)[C@H]23)OCO4)cc(OC)c1O
IC50 (DLD-1; fluorescence; 48 h): 1300 nM

C[C@H](NC(=O)c1cccc2ccccc12)C(=O)Nc1ccccc1Oc1ccccc1
IC50 (SK-N-FI): 3000 nM

CC(=O)O[C@H]1C(=O)[C@@]2(C)[C@H]([C@H](OC(=O)c3ccccc3)[C@]3(O)C[C@H](OC(=O)[C@H](O)[C@@H](NC(=O)c4ccccc4)c4ccccc4)C(C)=C1C3(C)C)[C@]1(OC(C)=O)CO[C@@H]1C[C@@H]2O
IC50 (BXPC-3; fluorescence; 72 h): 4 nM

COc1cc(Nc2nccc(-c3cnn4nc(OC)ccc34)n2)cc(C(F)(F)F)c1
IC50 (DLD-1; ATP luminescence): 530 nM

CN(C)C/C=C/C(=O)Nc1cc2c(Nc3ccc(F)c(Cl)c3)ncnc2cc1O[C@H]1CCOC1
IC50 (SW620/AD300; MTT; 72 h): 4300 nM
